Laboratory results from ChEMBL document CHEMBL1125279, “Neurochemistry of aging. 2. Design, synthesis, and biological evaluation of halomethyl analogues of choline with high affinity choline transport inhibitory activity” (J Med Chem, 1991).

Columns and labels:
Format in all cases: functional
Rattus norvegicus = species: Rattus norvegicus; experiment: Concentration required to inhibit 50% of the transport of [3H]choline into synaptosomes, using rat hippocampal synaptosomes.; details: Hippocampus
In short: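 Rat hippocampus dissected on ice, homogenized in 0.32 M sucrose; P2 pellet (12000g, 20 min) resuspended in sucrose. Synaptosomes incubated with [3H]choline and increasing inhibitor concentrations, 8 min at 30 °C; filtered, washed three times, lysed in water, tritium counted. High-affinity uptake = standard-medium minus sodium-free accumulation, per mg protein (Lowry); IC50 from percent inhibition.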

Cavia porcellus [1] = species: Cavia porcellus; experiment: Relative potency with respect to choline in isolated guinea pig ileum preparations.
Cavia porcellus [2] = species: Cavia porcellus; experiment: Relative potency with respect to acetylcholine in isolated guinea pig ileum preparations.
In short: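 Guinea pig ileum segment in Tyrode's solution (NaCl 137 mM, KCl 2.68 mM, MgCl2 1.05 mM, CaCl2 1.80 mM, NaH2PO4 0.42 mM, NaHCO3 11.90 mM, glucose 5.55 mM), contents flushed. Contractions to 3–7 concentrations recorded by polygraph and compared against concentration responses to acetylcholine and choline.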

| SMILES | IC50 (Rattus norvegicus) [µM] | Relative potency (Cavia porcellus [1]) | Relative potency (Cavia porcellus [2]) |
| --- | --- | --- | --- |
| CC(O)C[N+](C)(C)CBr.[Br-] (stereo unspecified) | 56 | 0.04 | – |
| CC1C[N+](C)(C)CO1.[Br-] (stereo unspecified) | 200 | 2 | – |
| C[N+]1(C)CCOC1.[Br-] | 78 | 4.25 | – |
| CC(=O)OCC[N+](C)(C)CI.[I-] | – | – | 0.11 |
| CC(=O)OCC[N+](C)(C)CBr.[Br-] | – | – | 0.05 |
| C[N+](C)(CBr)CCO.[Br-] | 0.87 | 0.14 | – |
| C[N+](C)(CCl)CCO.[I-] | 0.92 | 0.13 | – |
| CC(O)C[N+](C)(C)CCl.[I-] (stereo unspecified) | 130 | 0.05 | – |
| CC(=O)OC(C)C[N+](C)(C)CI.[I-] (stereo unspecified) | – | – | 0.02 |
| C[N+](C)(CI)CCO.[I-] | 0.49 | 0.33 | – |
| CC(O)C[N+](C)(C)CI.[I-] (stereo unspecified) | 50 | 0.1 | – |
| CC(=O)OCC[N+](C)(C)CCl.[I-] | – | – | 0.09 |
| CC(=O)OCC[N+](C)(C)C.[I-] [ACETYLCHOLINE IODIDE] | – | – | 1 |
